What is called MIC is the lowest concentration found to suppress growth.

For assay [1], the system named is Candida albicans. In words: Antifungal activity against Candida albicans ATCC 14503 by broth microdilution method. Format: functional. In outline:
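C. albicans reference strain grown on Sabouraud dextrose agar at 30 °C for 24 h. NCCLS broth microdilution: 2-fold serial dilutions from DMSO stocks in RPMI-1640 buffered to pH 7.0 with 0.165 M MOPS. Final concentrations 0.062–64 µg/mL; amphotericin B control 0.0078–8 µg/mL. Tested in replicate; growth read as OD 600 nm; MIC = lowest concentration giving ≥90% growth inhibition.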
On the technique in general: Broth dilution looks for growth in wells or tubes with falling amounts of substance.

The subject of assay [2] is Candida albicans. In words: Antifungal activity against fluconazole-resistant Candida albicans isolate UCDFR1 by broth microdilution method. Format: functional, organism-based. In outline:
(§1)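 Isolates were maintained on Sabouraud dextrose agar at 30 °C, for 24 h (Candida) or 48 h (C. neoformans). Testing followed the NCCLS broth microdilution method, using 2-fold serial dilutions from DMSO stocks in RPMI-1640 buffered to pH 7.0 with 0.165 M MOPS. Final concentrations were 0.062–64 µg/mL, with amphotericin B as positive control. Replicates were run, and growth was read by OD600. MIC was the lowest concentration giving ≥90% inhibition.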

The test system of another assay is Nakaseomyces glabratus. Description: Antifungal activity against Candida glabrata clinical isolate by broth microdilution method. Format: functional. The procedure, abridged: as §1
The subject of a further assay is Pichia kudriavzevii. Description: Antifungal activity against fluconazole-resistant Candida krusei clinical isolate by broth microdilution method. Format: functional, organism-based. In outline:
as §1

The next assay relates to Cryptococcus neoformans. Description: Antifungal activity against Cryptococcus neoformans var. grubii clinical isolate by broth microdilution method. Format: functional. In outline:
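Clinical isolate maintained on Sabouraud dextrose agar, 30 °C, 48 h. Susceptibility by NCCLS broth microdilution in RPMI-1640 with 0.165 M MOPS (pH 7.0), using 2-fold dilutions from DMSO stocks spanning 0.062–64 µg/mL final (amphotericin B control 0.0078–8 µg/mL). Replicate wells per run; OD 600 nm read-out; MIC endpoint is the lowest concentration with complete (≥90%) inhibition.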

A further assay relates to Cryptococcus gattii. Description: Antifungal activity against Cryptococcus neoformans var. gattii clinical isolate by broth microdilution method. Format: functional, organism-based. To be noted: Cryptococcus bacillisporus. In outline:
as §1

For assay [3], the system named is Candida albicans. Description: Antifungal activity against fluconazole-resistant Candida albicans isolate 96-489 by broth microdilution method.

Converted amounts (≈) assume the structure as drawn. The source made the active and inactive calls. No cut-off for these calls is given here.

In the case of `CO[C@H]([C@H](C)/C=C/N(C)C=O)[C@@H](C)C(=O)CC[C@H](C)[C@H](C[C@@H]1OC(=O)C[C@@H](OC(N)=O)C[C@H](C)C[C@H](O)[C@H](C)[C@@H](OC)c2coc(n2)-c2coc(n2)-c2coc(n2)/C=C/C[C@H](OC)[C@H]1C)OC` [KABIRAMIDE C], the MIC with Candida albicans [1] came out at 0.016 µg/mL (≈ 0.017 µM); in the assay with Nakaseomyces glabratus it was 0.25 µg/mL (≈ 0.265 µM); in the assay on Cryptococcus neoformans, 0.125 µg/mL (≈ 0.133 µM). Further, the MIC entry in the assay with Candida albicans [2], in the assay with Pichia kudriavzevii, in the assay with Cryptococcus gattii and in the assay on Candida albicans [3] was “Active” each time.
`CO[C@H]([C@H](C)/C=C/N(C)C=O)[C@@H](C)C(=O)CC[C@H](C)[C@H](C[C@@H]1OC(=O)C[C@@H](O)CCC[C@H](O)[C@H](C)[C@H](OC)c2coc(n2)-c2coc(n2)-c2coc(n2)/C=C/CC[C@H]1C)OC`: the figures for the MIC in the assay on Candida albicans [1], in the assay on Nakaseomyces glabratus and in the assay with Cryptococcus neoformans were 0.25 µg/mL (≈ 0.292 µM), 0.125 µg/mL (≈ 0.146 µM) and 0.5 µg/mL (≈ 0.585 µM), respectively.
The matching figures for `C[C@@H]1[C@H](O)[C@@H](C)/C=C/C=C/C=C/C=C/C=C/C=C/C=C/[C@H](O[C@@H]2O[C@H](C)[C@@H](O)[C@H](N)[C@@H]2O)C[C@@H]2O[C@](O)(C[C@@H](O)C[C@@H](O)[C@H](O)CC[C@@H](O)C[C@@H](O)CC(=O)O[C@H]1C)C[C@H](O)[C@H]2C(=O)O` [AMPHOTERICIN B]: 0.016 µg/mL (≈ 0.0173 µM), 0.25 µg/mL (≈ 0.271 µM) and 0.016 µg/mL (≈ 0.0173 µM).
On to `CO[C@H]([C@H](C)/C=C/N(C)C=O)[C@@H](C)C(=O)CC[C@H](C)[C@H](C[C@@H]1OC(=O)C[C@@H](OC(N)=O)C[C@H](C)C[C@H](O)[C@H](C)[C@@H](OC)c2coc(n2)-c2coc(n2)-c2coc(n2)/C=C/C[C@H](O)[C@H]1C)OC` [KABIRAMIDE B], for which the MIC in the assay with Candida albicans [1] was 0.5 µg/mL (≈ 0.539 µM); against Nakaseomyces glabratus it was 0.5 µg/mL (≈ 0.539 µM); in the assay with Cryptococcus neoformans, 1 µg/mL (≈ 1.08 µM).
As for `CO[C@H]([C@H](C)/C=C/N(C)C=O)[C@@H](C)C(=O)CC[C@H](C)[C@H](C[C@@H]1OC(=O)C[C@@H](OC(N)=O)C[C@H](C)C[C@H](O)[C@H](C)[C@@H](O)c2coc(n2)-c2coc(n2)-c2coc(n2)/C=C/C[C@H](O)[C@H]1C)OC` [9-O-DESMETHYL KABIRAMIDE B], the MIC amounted to 2 µg/mL (≈ 2.19 µM) with Candida albicans [1], 1 µg/mL (≈ 1.09 µM) in the assay on Nakaseomyces glabratus and 2 µg/mL (≈ 2.19 µM) in the assay with Cryptococcus neoformans. For the same molecule, the MIC result in the assay on Candida albicans [2], with Pichia kudriavzevii, in the assay with Cryptococcus gattii and in the assay on Candida albicans [3] was “inactive” each time.

Values taken from ChEMBL document CHEMBL1151832, “Structure elucidation at the nanomole scale. 1. Trisoxazole macrolides and thiazole-containing cyclic peptides from the nudibranch Hexabranchus sanguineus” (2009).
